Laboratory results published in ChEMBL document CHEMBL5376017, “Glucosamine substituted sulfonylureas: IRS-PI3K-PKC-AKT-GLUT4 insulin signalling pathway intriguing agent” (RSC Med Chem, 2024).
Active and inactive are the calls of the source. No cut-off for these calls is given here.

tested on: not listed separately; assay: Cytotoxicity against rat L6 cells assessed as cell viability at 50 to 250 uM incubated for 24 hrs by MTT assay relative to control; type: toxicity, cell-based; details: dose 50-250 µM, read-out: Activity
In short: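 Rat L6 myoblasts, 2 × 10^4 cells per mL, allowed to attach, then exposed for 24 h to five concentrations (50–250 μM) from DMSO stocks; 0.1% DMSO as negative control. MTT at 0.5 mg mL−1 added for 4 h, formazan dissolved in DMSO, absorbance read at 570 nm. Viability calculated against control. Triplicate wells, three independent experiments.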

Row | Structure (SMILES) | viability at 24 h, up to 250 µM
1 | CC(=O)OC[C@H]1OC(OC(C)=O)[C@H](NC(=O)NS(=O)(=O)c2ccccc2)[C@@H](OC(C)=O)[C@@H]1OC(C)=O (some centres undefined) | 50%
2 | Cc1ccc(S(=O)(=O)NC(=O)N[C@H]2C(O)O[C@H](CO)[C@@H](O)[C@@H]2O)cc1 (some centres undefined) | 50%
3 | CC(=O)OC[C@H]1OC(OC(C)=O)[C@H](NC(=O)NS(=O)(=O)c2ccc(C)cc2)[C@@H](OC(C)=O)[C@@H]1OC(C)=O (some centres undefined) | 50%
4 | O=C(N[C@H]1C(O)O[C@H](CO)[C@@H](O)[C@@H]1O)NS(=O)(=O)c1ccccc1 (some centres undefined) | < 50%

tested on: L6; assay: Upregulation of IRS-1 expression in insulin resistant myotube differentiated rat L6 cells at 1 to 2 uM incubated for 24 hrs by qRT-PCR analysis; type: functional, cell-based; details: dose 1-2 µM
In short: (§1)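 L6 myoblasts differentiated to myotubes in DMEM with 2% horse serum for 7 days, 2 × 10^4 cells per well. Insulin resistance induced in three steps: 25 mM glucose plus insulin for 24 h, then 5 mM glucose without insulin for 5 h, then insulin for 30 min. Compounds in DMEM with 2% inactivated FBS for 24 h. qPCR normalized to geometric mean of β-actin and γ-actin. Mean ± SEM, one-way ANOVA with Duncan test.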

Row | Structure (SMILES) | Activity
5 | CC(=O)OC[C@H]1OC(OC(C)=O)[C@H](NC(=O)NS(=O)(=O)c2ccccc2)[C@@H](OC(C)=O)[C@@H]1OC(C)=O (some centres undefined) | Active
6 | Cc1ccc(S(=O)(=O)NC(=O)N[C@H]2C(O)O[C@H](CO)[C@@H](O)[C@@H]2O)cc1 (some centres undefined) | Active
7 | CC(=O)OC[C@H]1OC(OC(C)=O)[C@H](NC(=O)NS(=O)(=O)c2ccc(C)cc2)[C@@H](OC(C)=O)[C@@H]1OC(C)=O (some centres undefined) | Active
8 | O=C(N[C@H]1C(O)O[C@H](CO)[C@@H](O)[C@@H]1O)NS(=O)(=O)c1ccccc1 (some centres undefined) | Active

tested on: Soleus muscle; assay: Upregulation of IRS-1 expression in insulin resistant Sprague-Dawley rat soleus muscle at 1 to 2 uM incubated for 24 hrs by qRT-PCR analysis; type: functional, tissue-based; details: dose 1-2 µM
In short: (§2)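 Isolated rat soleus muscle in gassed (95% O2–5% CO2) Krebs–Henseleit buffer. Insulin resistance induced in four steps: KHB with 0.1% BSA and 1 mM pyruvate for 24 h at 37 °C, then high glucose/insulin for 24 h, then 25 mM glucose for 5 h, then insulin for 30 min. Tissue then exposed in KHB for 24 h. qPCR normalized to β-/γ-actin geometric mean. Mean ± SEM, ANOVA/Duncan.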

Row | Structure (SMILES) | Activity
9 | CC(=O)OC[C@H]1OC(OC(C)=O)[C@H](NC(=O)NS(=O)(=O)c2ccccc2)[C@@H](OC(C)=O)[C@@H]1OC(C)=O (some centres undefined) | Active
10 | Cc1ccc(S(=O)(=O)NC(=O)N[C@H]2C(O)O[C@H](CO)[C@@H](O)[C@@H]2O)cc1 (some centres undefined) | Active
11 | CC(=O)OC[C@H]1OC(OC(C)=O)[C@H](NC(=O)NS(=O)(=O)c2ccc(C)cc2)[C@@H](OC(C)=O)[C@@H]1OC(C)=O (some centres undefined) | Active
12 | O=C(N[C@H]1C(O)O[C@H](CO)[C@@H](O)[C@@H]1O)NS(=O)(=O)c1ccccc1 (some centres undefined) | Active

tested on: L6; assay: Upregulation of PI3K expression in insulin resistant myotube differentiated rat L6 cells at 1 to 2 uM incubated for 24 hrs by qRT-PCR analysis; type: functional, cell-based; details: dose 1-2 µM; in short: as §1

Row | Structure (SMILES) | Activity
13 | CC(=O)OC[C@H]1OC(OC(C)=O)[C@H](NC(=O)NS(=O)(=O)c2ccccc2)[C@@H](OC(C)=O)[C@@H]1OC(C)=O (some centres undefined) | Active
14 | Cc1ccc(S(=O)(=O)NC(=O)N[C@H]2C(O)O[C@H](CO)[C@@H](O)[C@@H]2O)cc1 (some centres undefined) | Active
15 | CC(=O)OC[C@H]1OC(OC(C)=O)[C@H](NC(=O)NS(=O)(=O)c2ccc(C)cc2)[C@@H](OC(C)=O)[C@@H]1OC(C)=O (some centres undefined) | Active
16 | O=C(N[C@H]1C(O)O[C@H](CO)[C@@H](O)[C@@H]1O)NS(=O)(=O)c1ccccc1 (some centres undefined) | Active

tested on: Soleus muscle; assay: Upregulation of PI3K expression in insulin resistant Sprague-Dawley rat soleus muscle at 1 to 2 uM incubated for 24 hrs by qRT-PCR analysis; type: functional, tissue-based; details: dose 1-2 µM; in short: as §2

Row | Structure (SMILES) | Activity
17 | CC(=O)OC[C@H]1OC(OC(C)=O)[C@H](NC(=O)NS(=O)(=O)c2ccccc2)[C@@H](OC(C)=O)[C@@H]1OC(C)=O (some centres undefined) | Active
18 | Cc1ccc(S(=O)(=O)NC(=O)N[C@H]2C(O)O[C@H](CO)[C@@H](O)[C@@H]2O)cc1 (some centres undefined) | Active
19 | CC(=O)OC[C@H]1OC(OC(C)=O)[C@H](NC(=O)NS(=O)(=O)c2ccc(C)cc2)[C@@H](OC(C)=O)[C@@H]1OC(C)=O (some centres undefined) | Active
20 | O=C(N[C@H]1C(O)O[C@H](CO)[C@@H](O)[C@@H]1O)NS(=O)(=O)c1ccccc1 (some centres undefined) | Active

tested on: L6; assay: Downregulation of PKC-alpha expression in insulin resistant myotube differentiated rat L6 cells at 1 to 2 uM incubated for 24 hrs by qRT-PCR analysis; type: functional, cell-based; details: dose 1-2 µM; in short: as §1

Row | Structure (SMILES) | Activity
21 | CC(=O)OC[C@H]1OC(OC(C)=O)[C@H](NC(=O)NS(=O)(=O)c2ccccc2)[C@@H](OC(C)=O)[C@@H]1OC(C)=O (some centres undefined) | Active
22 | Cc1ccc(S(=O)(=O)NC(=O)N[C@H]2C(O)O[C@H](CO)[C@@H](O)[C@@H]2O)cc1 (some centres undefined) | Active
23 | CC(=O)OC[C@H]1OC(OC(C)=O)[C@H](NC(=O)NS(=O)(=O)c2ccc(C)cc2)[C@@H](OC(C)=O)[C@@H]1OC(C)=O (some centres undefined) | Active
24 | O=C(N[C@H]1C(O)O[C@H](CO)[C@@H](O)[C@@H]1O)NS(=O)(=O)c1ccccc1 (some centres undefined) | Active

tested on: Soleus muscle; assay: Downregulation of PKC-alpha expression in insulin resistant Sprague-Dawley rat soleus muscle at 1 to 2 uM incubated for 24 hrs by qRT-PCR analysis; type: functional, tissue-based; details: dose 1-2 µM; in short: as §2

Row | Structure (SMILES) | Activity
25 | CC(=O)OC[C@H]1OC(OC(C)=O)[C@H](NC(=O)NS(=O)(=O)c2ccccc2)[C@@H](OC(C)=O)[C@@H]1OC(C)=O (some centres undefined) | Active
26 | Cc1ccc(S(=O)(=O)NC(=O)N[C@H]2C(O)O[C@H](CO)[C@@H](O)[C@@H]2O)cc1 (some centres undefined) | Active
27 | CC(=O)OC[C@H]1OC(OC(C)=O)[C@H](NC(=O)NS(=O)(=O)c2ccc(C)cc2)[C@@H](OC(C)=O)[C@@H]1OC(C)=O (some centres undefined) | Active
28 | O=C(N[C@H]1C(O)O[C@H](CO)[C@@H](O)[C@@H]1O)NS(=O)(=O)c1ccccc1 (some centres undefined) | Active

tested on: L6; assay: Upregulation of PKB/AKT2 expression in insulin resistant myotube differentiated rat L6 cells at 2 uM incubated for 24 hrs by qRT-PCR analysis; type: functional, cell-based; details: not given; in short: as §1

Row | Structure (SMILES) | Activity
29 | CC(=O)OC[C@H]1OC(OC(C)=O)[C@H](NC(=O)NS(=O)(=O)c2ccccc2)[C@@H](OC(C)=O)[C@@H]1OC(C)=O (some centres undefined) | Active
30 | Cc1ccc(S(=O)(=O)NC(=O)N[C@H]2C(O)O[C@H](CO)[C@@H](O)[C@@H]2O)cc1 (some centres undefined) | Active
31 | CC(=O)OC[C@H]1OC(OC(C)=O)[C@H](NC(=O)NS(=O)(=O)c2ccc(C)cc2)[C@@H](OC(C)=O)[C@@H]1OC(C)=O (some centres undefined) | Active
32 | O=C(N[C@H]1C(O)O[C@H](CO)[C@@H](O)[C@@H]1O)NS(=O)(=O)c1ccccc1 (some centres undefined) | Active

tested on: Soleus muscle; assay: Upregulation of PKB/AKT2 insulin resistant Sprague-Dawley rat soleus muscle at 2 uM incubated for 24 hrs by qRT-PCR analysis; type: functional, tissue-based; details: not given; in short: as §2

Row | Structure (SMILES) | Activity
33 | CC(=O)OC[C@H]1OC(OC(C)=O)[C@H](NC(=O)NS(=O)(=O)c2ccccc2)[C@@H](OC(C)=O)[C@@H]1OC(C)=O (some centres undefined) | Active
34 | Cc1ccc(S(=O)(=O)NC(=O)N[C@H]2C(O)O[C@H](CO)[C@@H](O)[C@@H]2O)cc1 (some centres undefined) | Active
35 | CC(=O)OC[C@H]1OC(OC(C)=O)[C@H](NC(=O)NS(=O)(=O)c2ccc(C)cc2)[C@@H](OC(C)=O)[C@@H]1OC(C)=O (some centres undefined) | Active
36 | O=C(N[C@H]1C(O)O[C@H](CO)[C@@H](O)[C@@H]1O)NS(=O)(=O)c1ccccc1 (some centres undefined) | Active

tested on: L6; assay: Upregulation of GLUT4 expression in insulin resistant myotube differentiated rat L6 cells at 1 to 2 uM incubated for 24 hrs by qRT-PCR analysis; type: functional, cell-based; details: dose 1-2 µM; in short: as §1

Row | Structure (SMILES) | Activity
37 | CC(=O)OC[C@H]1OC(OC(C)=O)[C@H](NC(=O)NS(=O)(=O)c2ccccc2)[C@@H](OC(C)=O)[C@@H]1OC(C)=O (some centres undefined) | Active
38 | Cc1ccc(S(=O)(=O)NC(=O)N[C@H]2C(O)O[C@H](CO)[C@@H](O)[C@@H]2O)cc1 (some centres undefined) | Active
39 | CC(=O)OC[C@H]1OC(OC(C)=O)[C@H](NC(=O)NS(=O)(=O)c2ccc(C)cc2)[C@@H](OC(C)=O)[C@@H]1OC(C)=O (some centres undefined) | Active
40 | O=C(N[C@H]1C(O)O[C@H](CO)[C@@H](O)[C@@H]1O)NS(=O)(=O)c1ccccc1 (some centres undefined) | Active

tested on: Soleus muscle; assay: Upregulation of GLUT4 expression in insulin resistant Sprague-Dawley rat soleus muscle at 1 to 2 uM incubated for 24 hrs by qRT-PCR analysis; type: functional, tissue-based; details: dose 1-2 µM; in short: as §2

Row | Structure (SMILES) | Activity
41 | CC(=O)OC[C@H]1OC(OC(C)=O)[C@H](NC(=O)NS(=O)(=O)c2ccccc2)[C@@H](OC(C)=O)[C@@H]1OC(C)=O (some centres undefined) | Active
42 | Cc1ccc(S(=O)(=O)NC(=O)N[C@H]2C(O)O[C@H](CO)[C@@H](O)[C@@H]2O)cc1 (some centres undefined) | Active
43 | CC(=O)OC[C@H]1OC(OC(C)=O)[C@H](NC(=O)NS(=O)(=O)c2ccc(C)cc2)[C@@H](OC(C)=O)[C@@H]1OC(C)=O (some centres undefined) | Active
44 | O=C(N[C@H]1C(O)O[C@H](CO)[C@@H](O)[C@@H]1O)NS(=O)(=O)c1ccccc1 (some centres undefined) | Active
